Calls of active or inactive are those of the source. The calls are words filed in the database; no cut-off is given here.
Key:
Pichinde virus [1] = assay: Antiviral activity against Pichinde virus An 4763 infected Syrian golden hamster assessed as animals with detectable virus level in serum at 50 mg/kg, po twice daily for 7 days administered 72 hrs post viral-challenge measured on day 7 of viral infection; assay type: functional
Procedure, shortened: (§1)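 Hamsters (groups of 15, placebo 25-30) were dosed orally by gavage twice daily (drug suspended in 0.4% CMC) after bilateral intraperitoneal challenge with 65 PFU. Five per group were killed on day 7. Liver homogenate or serum was serially diluted onto triplicate B-SC-1 wells, CPE was read at 6-8 days, and the 50% endpoint was taken. Range was 2.8-9.5 log10 CCID50/0.1 g or 0.1 ml, with undetectable assigned <2.8.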

Pichinde virus [2] = assay: Antiviral activity against Pichinde virus An 4763 infected Syrian golden hamster assessed as mean viral titer per 0.1 g of liver at 60 mg/kg, po twice daily for 7 days administered 4 hrs before viral-challenge measured on day 7 of viral infection; assay type: functional
Pichinde virus [3] = assay: Antiviral activity against Pichinde virus An 4763 infected Syrian golden hamster assessed as mean viral titer per 0.1 mL of serum at 15 mg/kg, po twice daily for 7 days administered 4 hrs before viral-challenge measured on day 7 of viral infection; assay type: functional
Punta Toro virus [4] = assay: Antiviral activity against 500 PFU Punta Toro virus Adames infected C57BL/6 mouse assessed as mean viral titer per 0.1 mL of serum at 75 mg/kg, po twice daily administered 4 hrs before viral challenge measured on day 4 of viral infection; assay type: functional
Procedure, shortened: (§2)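 Mice were infected subcutaneously with PTV and dosed by oral gavage twice daily; 5 per group (10 placebo) were killed on day 3 or 4. Liver homogenate or serum was serially diluted onto triplicate LLC-MK2 monolayers, and CPE was read 6–8 days later. 50% endpoints gave log10 CCID50 per 0.1 g liver or 0.1 ml serum. Detection range was 2.8–9.5; undetectable samples were assigned <2.8.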

Punta Toro virus [5] = assay: Antiviral activity against 500 PFU Punta Toro virus Adames infected C57BL/6 mouse assessed as survival at 75 mg/kg, po twice daily for 5 days administered 4 hrs before viral challenge; assay type: functional, organism-based; set-up: dose 75 mg/kg
Procedure, shortened: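 PTV was inoculated subcutaneously into mice in groups of 15 (25–30 placebo). Dosing was by oral gavage twice daily for 5–7 days, with T-705 suspended in 0.4% CMC and ribavirin in saline. Remaining animals were observed 21–28 days for survival and day of death. Test doses had first been checked for tolerance in uninfected animals.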

Pichinde virus [6] = assay: Antiviral activity against Pichinde virus An 4763 infected Syrian golden hamster assessed as animals with detectable virus level in liver at 20 mg/kg, po twice daily for 7 days administered 72 hrs post viral-challenge measured on day 7 of viral infection; assay type: functional; procedure, shortened: as §1
Punta Toro virus [7] = assay: Antiviral activity against 500 PFU Punta Toro virus Adames infected C57BL/6 mouse assessed as mean serum ALT levels at 25 mg/kg, po twice daily administered 4 hrs before viral challenge measured on day 4 of viral infection; assay type: functional
Procedure, shortened: (§3)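 C57BL/6 mice received subcutaneous PTV, then oral gavage twice daily for 5–7 days. T-705 was given in 0.4% CMC and ribavirin in saline. Five mice per group (10 placebo) were killed on day 3 or 4, and serum was collected. ALT activity was measured by kinetic assay. Three sham-infected mice set baselines.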

Punta Toro virus [8] = assay: Antiviral activity against 500 PFU Punta Toro virus Adames infected C57BL/6 mouse assessed as inhibition of liver damage at 200 mg/kg, po twice daily administered 4 hrs before viral challenge measured on day 4 of viral infection; assay type: functional, organism-based; set-up: dose 200 mg/kg
Procedure, shortened: (§4)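 Mice were infected with PTV subcutaneously and dosed by oral gavage twice daily (0.4% CMC vehicle). Five animals per group (10 placebo) were sacrificed on day 3 or 4. Livers were scored 0–4 for hepatic icterus, where 0 is normal and 4 is maximal yellow coloration.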

Influenza A virus = assay: Antiviral activity against influenza A virus; assay type: functional, organism-based
Punta Toro virus [9] = assay: Antiviral activity against 500 PFU Punta Toro virus Adames infected C57BL/6 mouse assessed as mean viral titer per 0.1 mL of serum at 50 mg/kg, po twice daily administered 4 hrs before viral challenge measured on day 4 of viral infection; assay type: functional; procedure, shortened: as §2
Punta Toro virus [10] = assay: Antiviral activity against 500 PFU Punta Toro virus Adames infected C57BL/6 mouse assessed as animals with detectable virus level in liver at 30 mg/kg, po twice daily administered 24 hrs post viral challenge measured on day 3 of viral infection; assay type: functional
Procedure, shortened: (§5)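 T-705 was suspended in 0.4% carboxymethylcellulose and given by oral gavage twice daily. Mice were infected subcutaneously with PTV. Five mice per group (10 placebo) were sacrificed on day 3 or 4. Liver homogenate or serum was serially diluted onto triplicate LLC-MK2 monolayers, and CPE was read at 6–8 days. The detection limit was 2.8 log10 CCID50 per 0.1 g liver or 0.1 ml serum.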

Punta Toro virus [11] = assay: Antiviral activity against 5000 PFU Punta Toro virus Adames infected C57BL/6 mouse assessed as mean viral titer per 0.1 mL of serum at 30 mg/kg, po twice daily administered 24 hrs post viral challenge measured on day 3 of viral infection; assay type: functional; procedure, shortened: as §2
Punta Toro virus [12] = assay: Antiviral activity against 500 PFU Punta Toro virus Adames infected C57BL/6 mouse assessed as animals with detectable virus level in serum at 100 mg/kg, po twice daily administered 4 hrs before viral challenge measured on day 4 of viral infection; assay type: functional; procedure, shortened: as §5
Pichinde virus [13] = assay: Antiviral activity against Pichinde virus An 4763 infected Syrian golden hamster assessed as animals with detectable virus level in serum at 15 mg/kg, po twice daily for 7 days administered 4 hrs before viral-challenge measured on day 7 of viral infection; assay type: functional; procedure, shortened: as §1
Punta Toro virus [14] = assay: Antiviral activity against 500 PFU Punta Toro virus Adames infected C57BL/6 mouse assessed as animals with detectable virus level in liver at 200 mg/kg, po twice daily administered 4 hrs before viral challenge measured on day 4 of viral infection; assay type: functional; procedure, shortened: as §5
Punta Toro virus [15] = assay: Antiviral activity against 500 PFU Punta Toro virus Adames infected C57BL/6 mouse assessed as inhibition of liver damage at 75 mg/kg/day, po twice daily administered 4 hrs before viral challenge measured on day 3 of viral infection; assay type: functional, organism-based; procedure, shortened: as §4
Punta Toro virus [16] = assay: Antiviral activity against Punta Toro virus Adames infected Syrian golden hamster assessed as mean viral titer per 0.1 mL of serum at 15 mg/kg, po twice daily administered 4 hrs before viral challenge measured on day 4 of viral infection; assay type: functional
Punta Toro virus [17] = assay: Antiviral activity against 500 PFU Punta Toro virus Adames infected C57BL/6 mouse assessed as mean day of death at 100 mg/kg, po twice daily for 5 days administered 4 hrs before viral challenge; assay type: functional
Procedure, shortened: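 Groups of 15 mice (25–30 placebo) were inoculated subcutaneously with PTV. Drug in 0.4% carboxymethylcellulose was given by oral gavage twice daily.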

Pichinde virus [18] = assay: Antiviral activity against Pichinde virus An 4763 infected Syrian golden hamster assessed as mean serum ALT levels at 15 mg/kg, po twice daily for 7 days administered 4 hrs before viral-challenge measured on day 7 of viral infection; assay type: functional
Punta Toro virus [19] = assay: Antiviral activity against Punta Toro virus Adames infected Syrian golden hamster assessed as inhibition of liver damage at 30 mg/kg, po twice daily administered 4 hrs before viral challenge measured on day 4 of viral infection; assay type: functional, organism-based; set-up: dose 30 mg/kg
Procedure, shortened: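 Hamsters were challenged subcutaneously with 50 PFU and dosed twice daily by oral gavage in 0.4% CMC. Five per group were sacrificed on day 3 or 4. Livers were scored 0-4 for icterus, and serum ALT was measured by kinetic assay against three sham-infected baseline animals.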

Punta Toro virus [20] = assay: Antiviral activity against 500 PFU Punta Toro virus Adames infected C57BL/6 mouse assessed as mean serum ALT levels at 75 mg/kg, po twice daily administered 4 hrs before viral challenge measured on day 4 of viral infection; assay type: functional; procedure, shortened: as §3

## NC(=O)c1nc(F)cnc1O [FAVIPIRAVIR]
Pichinde virus [1]
  Activity: 100%
Pichinde virus [2]
  log10CCID50: <2.8
Pichinde virus [3]
  log10CCID50: <5.3
Punta Toro virus [4]
  log10CCID50: <3.3
Punta Toro virus [5]
  Activity: Active
Pichinde virus [6]
  Activity: 100%
Punta Toro virus [7]
  Activity: 69 IU/L
Punta Toro virus [8]
  Activity: Active
Influenza A virus
  EC50: 83 nM
Punta Toro virus [9]
  log10CCID50: <3.1
Punta Toro virus [10]
  Activity: 60%
Punta Toro virus [11]
  log10CCID50: <3.3
Punta Toro virus [12]
  Activity: 0%
Pichinde virus [13]
  Activity: 80%
Punta Toro virus [14]
  Activity: 0%
Punta Toro virus [15]
  Activity: Active
Punta Toro virus [16]
  log10CCID50: <4.1
Punta Toro virus [17]
  Activity: >21 days
Pichinde virus [18]
  Activity: 1220 IU/L
Punta Toro virus [19]
  Activity: Active

## NC(=O)c1ncn([C@@H]2O[C@H](CO)[C@@H](O)[C@H]2O)n1 [RIBAVIRIN]
Pichinde virus [1]
  Activity: 100%
Punta Toro virus [20]
  Activity: 38 IU/L
Pichinde virus [6]
  Activity: 100%
Punta Toro virus [10]
  Activity: 60%
Punta Toro virus [11]
  log10CCID50: <4.2
Punta Toro virus [19]
  Activity: Active
